The nature of experiment [1]: reduced viability of SK-BR-3 breast cancer cells – cell-based, 24 h, human, pilot screen (AID 572;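 active = viability at or below 10% of carrier control in both of two separate runs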;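 note: compound exposure lasted between 18 and 24 h rather than exactly 24 h; 100% = carrier-treated control wells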). The settings on record: SK-BR-3 viability, CellTiter-Glo luminescence, at 10 µM, stronger effect = lower value. Background: Cellular ATP, detected with luciferase, serves as a proxy for viable cell number.
Experiment [2] can be described thus: HUVEC growth inhibition – cell-based, human, primary screen (AID 575;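 active = viability at or below 30% in both replicate assays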;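 note: 100% = median of untreated cell wells with 0.1% DMSO on each plate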). The settings on record: HUVEC proliferation, CellTiter-Glo luminescence, 72 h; at 10 µM; stronger effect = lower value. An outline of the steps:
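Test system: HUVEC primary cells. Quantity: 1250 endothelial cells in each well. Dosing: single-point 10 µM, DMSO 0.1% final. Incubation: 72 h treatment at 37 °C. Measured by: CTG luminescence. Control set: DMSO cell controls and MePR drug controls. Plate: collagen-coated 384-well format.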

Experiment [3] is described as follows: H69AR cell proliferation blockers – human, duplicate replicates, primary screen (AID 580).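 Note: 100% = mean luminescence of untreated wells and 0% = no signal.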 As to conditions: H69AR lung tumor cells viability, ATP luminescence, 72 h; at 10 µM; stronger effect = lower value.
Experiment [4] can be described thus: MRP1 drug-resistance reversers in H69AR cells – cell-based, doxorubicin co-treatment, pilot screen (AID 601;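 active = viability loss from added drug above about 55%, and viability with drug at most 40%, in both replicates, limit read from the data, passing the limit was not always enough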). As to conditions: CellTiter-Glo, 72 h, at 10 µM; for differential viability (reversal): stronger effect = higher value.
Experiment [5] in a line: yeast transport mutant growth inhibition pilot in 384-well plates, post-Golgi transport modulator project (AID 636; in the data active = inhibition above about 31%). As to conditions: absorbance 615 nm, about 18 h, stronger effect = higher value.
Experiment [6] in a line: growth suppression of yeast trafficking mutant, preliminary HTS, modulators of trafficking downstream of Golgi apparatus project, 1536-format plate, OD 615 nm (AID 637; in the data active = inhibition above about 30%). The settings on record: yeast transport mutant growth, absorbance 615 nm, 18 h; stronger effect = higher value.
The mark [7] stands for this setting: H69AR cells + 2 uM doxorubicin, measured here: viability with 2 uM doxorubicin, stronger effect = lower value.
[8] abbreviates: H69AR cells, compound alone cytotoxicity.

Active and inactive are the calls of the source.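 Rule for the calls, unless noted: active = viability at or under a set limit in both replicates, limit being median viability minus 3 SD (cut at about 48% in these data, passing the limit was not always enough); inconclusive = at or under the limit in just one replicate; inactive = at or above the limit in both replicates.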 Peptide text beside a SMILES is read from it. * marks the point of attachment. Boc = CC(C)(C)OC(=O)*

Usually viability stands for a read-out of living cells in per cent, often relative to untreated cells. As usually defined, the inhibition is the relative decrease from the control value, in per cent. Turning to `CC1(C)S[C@@H]2[C@H](NC(=O)C(C(=O)O)c3ccccc3)C(=O)N2[C@H]1C(=O)O` (stereo partly specified), the viability in experiment [1] was 87% (inactive); in experiment [2] it was 73.9% (inactive); in experiment [3], 107% (inactive); in experiment [4] (setting [7]) it was 103%; in experiment [4] (setting [8]) it was 107%. The differential viability (reversal) in experiment [4] (H69AR cells + 2 uM doxorubicin) was 3.92% (inactive). The results for the inhibition in experiment [5] and in experiment [6] were -1.43% (inactive) and -2.67% (inactive), respectively.

Turning to `CCOC(=O)c1cc(-c2ccccc2)sc1N`, the viability is 129% (inactive) in experiment [1]; 71.1% (inactive) in experiment [2]; 81.3% (inactive) in experiment [3]; 77.8% in experiment [4] (setting [7]); 81.3% in experiment [4] (setting [8]). Further, in experiment [4] (H69AR cells + 2 uM doxorubicin), the differential viability (reversal) is 3.5% (inactive). Moreover, the inhibition is -6% (inactive) in experiment [5] and -2% (inactive) in experiment [6].

In the case of `CSCCC(NC(=O)OC(C)(C)C)C(=O)NC(CC(C)C)C(N)=O` (stereo not drawn) (Boc-Met-Leu-NH2; configuration not given here), the viability in experiment [1] is 91% (inactive); in experiment [2] it was 97.7% (inactive); in experiment [3], 92% (inactive); in experiment [4] (setting [7]), 90.4%; in experiment [4] (setting [8]) it was 92%. In addition, the differential viability (reversal) in experiment [4] (H69AR cells + 2 uM doxorubicin) is 1.58% (inactive). In addition, the inhibition in experiment [5] is 0.39% (inactive); in experiment [6], 0.16% (inactive).

For the compound `COc1ccc(Cn2nnnc2CN2CCOCC2)cc1`, the viability in experiment [1] is 100% (inactive); in experiment [2], 97.4% (inactive); in experiment [3], 96.7% (inactive); in experiment [4] (setting [7]), 102%; in experiment [4] (setting [8]) it was 96.7%. In addition, the differential viability (reversal) in experiment [4] (H69AR cells + 2 uM doxorubicin) was -5.83% (inactive). Also, the inhibition is -6.85% (inactive) in experiment [5] and -0.81% (inactive) in experiment [6].

For `C=CCNC(=O)c1ccc(Cl)cc1Cl`, the viability in experiment [1] is 108% (inactive); in experiment [2] it was 92.8% (inactive); in experiment [3], 97% (inactive); in experiment [4] (setting [7]), 92.6%; in experiment [4] (setting [8]), 97%. In addition, in experiment [4] (H69AR cells + 2 uM doxorubicin), the differential viability (reversal) is 4.47% (inactive). The inhibition was -3.9% (inactive) in experiment [5] and -1.48% (inactive) in experiment [6].

Regarding `CCNc1ccc(S(=O)(=O)C(F)(F)F)cc1NC(=O)C12CCC(CC1)C2`, the viability in experiment [1] was 102% (inactive); in experiment [2], 102% (inactive); in experiment [3], 92.3% (inactive); in experiment [4] (setting [7]) it was 95.7%; in experiment [4] (setting [8]), 92.3%. In experiment [4] (H69AR cells + 2 uM doxorubicin), the differential viability (reversal) was -3.33% (inactive). In addition, the inhibition is 1.78% (inactive) in experiment [5] and 2% (inactive) in experiment [6].

For the compound `Cc1ccc2c(c1)C(N1CCCC1=O)CC(c1ccco1)N2` (stereo unspecified), the viability in experiment [1] is 108% (inactive); in experiment [2] it was 74.7% (inactive); in experiment [3], 68.7% (inactive); in experiment [4] (setting [7]), 66.6%; in experiment [4] (setting [8]), 68.7%. The differential viability (reversal) in experiment [4] (H69AR cells + 2 uM doxorubicin) was 2.15% (inactive). The inhibition in experiment [5] is -5.6% (inactive); in experiment [6], -6.51% (inactive).

With `C=CCN(CC=C)C(=O)Nc1cc(Cl)ccc1OC`, the viability in experiment [1] was 83% (inactive); in experiment [2] it was 95.3% (inactive); in experiment [3] it was 96.9% (inactive); in experiment [4] (setting [7]), 96.9%; in experiment [4] (setting [8]), 96.9%. Further, the differential viability (reversal) in experiment [4] (H69AR cells + 2 uM doxorubicin) was 0% (inactive). Further, the figures for the inhibition in experiment [5] and in experiment [6] were -8.77% (inactive) and -3.27% (inactive), respectively.

Turning to `CC(C)(C)C(=O)OCC1OC(n2cnc(C(N)=O)n2)C(O)C1O` (stereo unspecified), the viability was 89% (inactive) in experiment [1]; 99.1% (inactive) in experiment [2]; 96.1% (inactive) in experiment [3]; 94.5% in experiment [4] (setting [7]); 96.1% in experiment [4] (setting [8]). Further, the differential viability (reversal) in experiment [4] (H69AR cells + 2 uM doxorubicin) was 1.56% (inactive). The inhibition is -8.22% (inactive) in experiment [5] and -2.36% (inactive) in experiment [6].

With `COCCn1c(C)cc(C(=O)COC(=O)c2ccc(N3CCCC3=O)cc2)c1C`, the viability in experiment [1] was 95% (inactive); in experiment [2], 88.4% (inactive); in experiment [3], 92.3% (inactive); in experiment [4] (setting [7]), 83.4%; in experiment [4] (setting [8]) it was 92.3%. The differential viability (reversal) in experiment [4] (H69AR cells + 2 uM doxorubicin) is 8.88% (inactive). Further, the inhibition in experiment [5] was -4.8% (inactive); in experiment [6] it was 2.18% (inactive).

As for `Cn1nc(C(C)(C)C)cc1C(=O)NCc1ccc(N2CCCC2=O)cc1`, the viability in experiment [1] was 87% (inactive); in experiment [2] it was 15.1% (active); in experiment [3], 99% (inactive); in experiment [4] (setting [7]), 103%; in experiment [4] (setting [8]), 99%. The differential viability (reversal) in experiment [4] (H69AR cells + 2 uM doxorubicin) is -3.59% (inactive). Further, the values for the inhibition in experiment [5] and in experiment [6] were -5.34% (inactive) and 0.91% (inactive), respectively.

Take `c1ccc(-c2nc3ccccc3nc2-c2ccccn2)nc1`: the viability in experiment [1] was 89% (inactive); in experiment [2] it was 107% (inactive); in experiment [3], 89.5% (inactive); in experiment [4] (setting [7]), 99.1%; in experiment [4] (setting [8]), 89.5%. Moreover, the differential viability (reversal) in experiment [4] (H69AR cells + 2 uM doxorubicin) was -9.55% (inactive). For the same compound, the values for the inhibition in experiment [5] and in experiment [6] were -1.17% (inactive) and 0.98% (inactive), respectively.

For the origin of these results see PubChem BioAssay.
